SENP1 FRET inh: inhibitors of human SENP1 SUMO protease catalytic domain; Q9P0U3; recombinant SENP1 catalytic domain, CyPet-SUMO1-YPet FRET cleavage; inhibition, % at 10 µM; 360,000 tested, 0.21% active; AID 624204;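 active = inhibition at least 30% at 10 µM, raw YFP signal under a set limit, fluorescence ratio 0.5 to 1.5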;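 also: 0% = enzyme with DMSO and 100% = no enzyme wells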
Target sequence (Q9P0U3 419-644 limits assumed): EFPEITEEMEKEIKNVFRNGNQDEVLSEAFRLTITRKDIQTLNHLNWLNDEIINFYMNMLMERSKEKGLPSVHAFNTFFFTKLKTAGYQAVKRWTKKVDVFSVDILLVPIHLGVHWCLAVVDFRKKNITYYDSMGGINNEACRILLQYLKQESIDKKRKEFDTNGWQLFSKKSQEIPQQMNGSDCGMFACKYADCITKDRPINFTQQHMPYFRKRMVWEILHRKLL
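system = hSENP1 catalytic domain, recombinant | reagent = SFCypet-SUMO1-SFYpet substrate at 25 nM | doses = one dose per compound, 10 µM, 0.5% DMSO | incubation = enzyme reaction for 50 min at room temperature, dark | measured by = FRET, CFP and YFP emission | controls = no-enzyme low, enzyme-DMSO high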
Beta2AR agonist: agonists of human beta-2 adrenergic receptor inducing internalization; P07550; Am2.2-beta2AR cells, FAP receptor internalization, flow cytometry; response, % (no concentration beside the values); 340,000 tested, 0.43% active;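 active = response above a set limit, near 3 SD of response in nonfluorescent compounds, cut at about 42% in these data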
ABHD5 PLIN5 PPI: blocks binding of human ABHD5 to perilipin-5 | Q00G26+Q8WTS1 | Split G. princeps luciferase complementation, luminescence, 4 h | inhibition, % at 4 µM | 360,000 tested, 0.78% active;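 active = inhibition above the mean inhibition across every tested compound plus 3 SD, cut at about 22% in these data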;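 also: 0% = DMSO only wells and the 100% control is not disclosed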
NadD block: NadD (S. aureus) enzyme inhibition; purified NadD enzyme, colorimetric absorbance read-out; AID 602399; inhibition, % at 20 µM; 360,000 tested, 0.78% active; in the data active = inhibition above about 26%
GRK2 aptamer HTS: inhibitors of human GRK2 displacing RNA aptamer; P25098; bead flow cytometry, FAM-aptamer displacement from GRK2; inhibition of aptamer binding, % at 10 µM; 330,000 tested, 0.59% active;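 active = inhibition of aptamer binding above 40%, roughly 3 SD of noise, on plates passing a quality check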;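 also: median bead fluorescence of bound FAM aptamer so fluorescent compounds give negative values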
Beta2AR ag CP1: agonists of human beta-2 adrenergic receptor. Am2.2-beta2AR cells, FAP surface receptor, flow cytometry; active compounds read low. 1,100 tested, 25% active. shares compounds with Beta2AR agonist. AID 540358. percent response (surface receptor), % at 10 µM;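 active = surface receptor percent response at or below 58%, roughly 3 SD from nonfluorescent compounds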
FAP fluor counter: counter-screen for beta-2AR agonists: fluorescence in Am2.2 cells; calls only at 10 µM; shares compounds with Beta2AR agonist; AID 588765; 1,100 tested, under 10 active; FAP fluorogen flow cytometry, fluorescence counterscreen; active compounds read low;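 active = percent response below a set limit in fluorescence channel 1 and below 50% in channel 8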
ABHD5 PLIN5 conf: confirmation of human ABHD5-PLIN5 interaction inhibitors | shares compounds with ABHD5 PLIN5 PPI | biochemical ABHD5-PLIN5 interaction, luminescence | inhibition, % at 4 µM | 2,200 tested, 67% active | AID 651612; in the data active = inhibition above about 23%;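 also: 0% = DMSO vehicle wells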
HNF4 split-luc: counter-screen for ABHD5-PLIN5 inhibitors: HNF4 split-luciferase; shares compounds with ABHD5 PLIN5 PPI; HNF4 dimerization, luminescence, biochemical; inhibition, % at 4 µM; 2,200 tested, 77% active; AID 651674;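 active = mean inhibition across replicate wells exceeding the computed hit threshold, cut at about 13% in these data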;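 also: light from luciferase halves that rejoin when HNF4 fusion proteins dimerize; 0% = DMSO only wells and the 100% control is not given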
Target sequence (P41235 whole entry, looked up, the tested form may be a part): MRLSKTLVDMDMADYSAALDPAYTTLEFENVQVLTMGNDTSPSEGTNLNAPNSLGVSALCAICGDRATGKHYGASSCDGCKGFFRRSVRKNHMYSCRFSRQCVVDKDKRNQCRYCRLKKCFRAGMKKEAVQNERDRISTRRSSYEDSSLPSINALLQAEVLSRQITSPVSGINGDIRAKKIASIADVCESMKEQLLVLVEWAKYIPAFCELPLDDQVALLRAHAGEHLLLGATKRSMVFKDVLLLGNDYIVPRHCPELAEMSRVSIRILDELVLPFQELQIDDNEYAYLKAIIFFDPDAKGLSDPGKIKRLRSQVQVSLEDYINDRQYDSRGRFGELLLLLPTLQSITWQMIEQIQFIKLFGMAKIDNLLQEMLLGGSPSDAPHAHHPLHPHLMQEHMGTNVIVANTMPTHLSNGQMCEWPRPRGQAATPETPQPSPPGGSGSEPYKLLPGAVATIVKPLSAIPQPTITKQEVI
NadD conf: confirmation of Staphylococcus aureus NadD inhibitors; shares compounds with NadD block; purified S. aureus NadD, colorimetric enzyme assay; inhibition, % at 20 µM; 2,000 tested, 13% active; in the data active = inhibition mostly above about 42%, no sharp cut-off; inactive = mostly below about 42%
Active calls of the source: *; i = inactive; x = no result given. A selection: hits, their analogues and other compounds. The true share with any hit is near 2.5%.

SMILES | SENP1 FRET inh | Beta2AR agonist | ABHD5 PLIN5 PPI | NadD block | GRK2 aptamer HTS | Beta2AR ag CP1 | FAP fluor counter | ABHD5 PLIN5 conf | HNF4 split-luc | others
Cc1ccc(C(=O)Nc2ccc(C(=O)N3CCCCC3C)cc2)cc1 (stereo not drawn) | 2 | 10 | 10 | -2 | 0 | x | x | x | x
COCCn1c(=N)c(C(=O)NCc2ccco2)cc2c(=O)n3ccccc3nc21 | -19 | -9 | 25* | 0 | 6 | x | x | 7 | 33*
NS(=O)(=O)c1cccc(NC(=O)COC(=O)CN2C(=O)c3ccccc3C2=O)c1 | 4 | -7 | 1 | -3 | 1 | x | x | x | x
CCN(C(=O)COC(=O)CSc1ccc(C(N)=O)cc1[N+](=O)[O-])C1CCCCC1 | -3 | 4 | -4 | 4 | 0 | x | x | x | x
CCCNC(=O)c1nnsc1S(=O)(=O)c1ccc(Cl)cc1 | 1 | 81* | 77* | -2 | x | 55* | i | 80* | 108*
Cc1ccc(NC(=O)c2cc(N3C(=O)C=CC3=O)ccc2N2CCOCC2)cc1 | -4 | 123* | 29* | 3 | x | 42* | i | 51* | 98*
COc1ccc(C(=O)c2c(C)c3ccccc3n2CC(O)CNC(C)C)cc1 (stereo not drawn) | 0 | 44* | 26* | -5 | 0 | 120 | i | 5 | 0
CC(OC(=O)Cc1c[nH]c2ccccc12)C(=O)c1ccccc1 (stereo not drawn) | 2 | 6 | 4 | -7 | 2 | x | x | x | x
Cc1cc(S(=O)(=O)N2CCOCC2)ccc1OCC(=O)Nc1ccccc1C(F)(F)F | 1 | -1 | -3 | -4 | 0 | 97 | i | x | x
O=C(O)/C=C/C(=O)c1c(-c2ccccc2)[nH]c2ccccc12 | 0 | 3 | 62* | 0 | 0 | x | x | 96* | 94*
COc1ccc(Cl)cc1N/C(N)=N/c1nc(CSc2ccc(C)cc2)cc(=O)[nH]1 | -2 | 0 | 104* | 16 | 0 | x | x | 3 | 5
COc1ccc(/C=C/C(=O)c2c(O)c(OC)c3occc3c2OC)cc1 | 4 | 18 | 49* | -3 | x | x | x | 79* | 65*
COc1ccc(CNCCC(c2ccc(F)cc2)c2ccc(OC(C)C)cc2)cc1OC (stereo not drawn) | -1 | 32 | 1 | 7 | 0 | x | x | x | x
O=C(CCc1ccc(S(=O)(=O)N2CCOCC2)cc1)Nc1nc(COc2ccccc2)cs1 | 1 | 62* | -8 | -7 | 0 | 20* | i | x | x
CC1(C)Cc2c(c(-c3ccco3)nc3sc4c(NCCCO)ncnc4c23)CO1 | -17 | 111* | 33* | -7 | 0 | 26* | i | 20 | 23*
COc1ccc(C(=O)c2sc(Nc3ccccc3)c(C(=O)Nc3ccc(OC)c(OC)c3)c2N)cc1 | -18 | 8 | -1 | 12 | 2 | x | x | x | x
CCOC(=O)Cn1c(=NC(=O)c2nc3ccccc3s2)sc2cc(S(N)(=O)=O)ccc21 | -22 | -19 | -1 | 19 | 0 | x | x | x | x
CN(C)CC(C(=O)c1ccccc1)c1ccccc1 (stereo not drawn) | 1 | 56* | 31* | -6 | 1 | 82 | i | 13 | 100*
CC(O)CC(=O)OC[C@]12CC[C@H]3[C@@](C)(CC[C@H]4C(C)(C)CCC[C@]34C)[C@@H]1CC(C1=CC(=O)OC1O)O2 (stereo partly drawn) | 3 | x | 80* | 0 | x | x | x | 97* | 71*
Clc1ccc(Cl)c(OCCCCNCc2ccccc2)c1 | -1 | 46* | 27* | -1 | 0 | 114 | i | 5 | 1
Cc1nn(-c2ccccn2)c2nc(-c3cccs3)cc(C(=O)NCc3ccco3)c12 | -7 | 43* | 35* | 15 | 0 | 73 | i | 14 | 15*
O=[N+]([O-])c1ccc(S(=O)(=O)c2cccc(C(F)(F)F)c2)nc1 | 2 | 57* | 52* | 4 | 0 | 24* | i | 88* | 113*
Nc1nonc1C(=O)NCCNS(=O)(=O)c1ccc(F)cc1 | 2 | 65* | -8 | 1 | 1 | 69 | i | x | x
COc1ccccc1CNCC(O)Cn1c2ccccc2c2ccccc21 (stereo not drawn) | 0 | 55* | 35* | -4 | 0 | 111 | i | 9 | -2
CC1(C)CC(=O)C2=C(C1)N(c1ccc(F)cc1)C(=O)C2(NC(=O)c1ccccc1F)C(F)(F)F (stereo not drawn) | 4 | -4 | 1 | -8 | 0 | x | x | x | x
SMILES | SENP1 FRET inh | Beta2AR agonist | ABHD5 PLIN5 PPI | NadD block | GRK2 aptamer HTS | Beta2AR ag CP1 | FAP fluor counter | ABHD5 PLIN5 conf | HNF4 split-luc | others
CC1=CC(C)(C)Nc2ccc(OC(=O)C(C)N3C(=O)c4ccccc4C3=O)cc21 (stereo not drawn) | -10 | -8 | 58* | 2 | 1 | x | x | 90* | 24*
CCc1ccc(/C=C/C(=O)c2ccc(S(=O)(=O)N(C)C)cc2)cc1 | 2 | 19 | 41* | 1 | 0 | x | x | 92* | 83*
CCOc1cc(CNCC(O)c2ccccc2)cc(Cl)c1OC (stereo not drawn) | 1 | 0 | -3 | 4 | 0 | 110 | i | x | x
CCOc1ccccc1N=NC1C(=O)N(C(N)=S)N=C1C (stereo not drawn) | 92 | -1 | 4 | 4 | 0 | 86 | i | x | x
CC1CCc2sc(C(=O)NNC(=O)c3ccncc3)cc2C1 (stereo not drawn) | -1 | -3 | 3 | -4 | 1 | x | x | x | x
O=C1CCC[C@@H]2C[C@@]3(C[C@@H]4CCN1[C@H]24)Nc1cc(Cl)ccc1NC3=NC1CCCCC1 | 5 | -13 | 5 | 7 | x | x | x | x | x
CC(C)c1ccc(C2C3=C(CC(C)(C)CC3=O)NC3=C2C(=O)c2ccccc23)cc1 (stereo not drawn) | 4 | 24 | 29* | 21 | 3 | x | x | 42* | 63*
Nc1ccccc1C#Cc1cnccn1 | -1 | 9 | -5 | -9 | 4 | x | x | x | x
CC(C)CNc1ncnc2c1sc1nc(N3CCOCC3)c3c(c12)CC(C)(C)OC3 | -10 | -7 | -3 | -13 | 3 | 142 | i | x | x
CCOC(=O)C1=C(C)N(c2ccccc2)C(=O)/C1=C\c1ccc(O)c(OC)c1 | -15 | 2 | 26* | -6 | 0 | x | x | 39* | 49*
CC(C)(C)NC(=S)NNC(=O)c1cccc(Br)c1 | 0 | -11 | -4 | 3 | 1 | 113 | i | x | x
CCCCCC1CCC(c2n[nH]c(=S)n2C)CC1 (stereo not drawn) | 0 | -4 | -5 | 1 | 0 | 110 | i | x | x
Cc1nc([N+](=O)[O-])c(Br)n1CC(=O)c1ccc2ccccc2c1 | 0 | 43* | 25* | 5 | 0 | 78 | i | 53* | 36*
COc1ccc(C(CCNCc2ccc(F)cc2)c2ccc(F)cc2)cc1 (stereo not drawn) | 1 | 42 | 8 | 4 | 0 | 104 | i | x | x

Compound activity: PubChem, several laboratories
